Laboratory results: ChEMBL document CHEMBL1629640, “Antimicrobial activities of jadomycin B and structurally related analogues” (2009)
Converted amounts (≈) assume the structure as drawn.

Experiments:
[1] = test system: Enterococcus faecalis; assay: Antimicrobial activity against Enterococcus faecalis C625 by broth microdilution method; type: functional
How it was run: (§1)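 Preliminary screen by broth microdilution. Jadomycins dissolved in 100% DMSO and diluted to a 2.56 mg ml−1 working stock in 5% DMSO. First well held 0.5% DMSO final, followed by twofold serial dilutions in broth. A DMSO-only control was included. Strains were grown in Mueller-Hinton broth to mid-log, diluted 100-fold, incubated 4 h, then diluted 10−6. Plates were incubated overnight and growth was read visually. MIC defined as growth ≤ half of control. Three replicates.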

[2] = test system: Pseudomonas aeruginosa; assay: Antimicrobial activity against Pseudomonas aeruginosa H187 by broth microdilution method; type: functional; how it was run: as §1
[3] = test system: Staphylococcus aureus; assay: Antimicrobial activity against Staphylococcus aureus Becker CP8 by broth microdilution method; type: functional
How it was run: (§2)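 Preliminary MIC screen by twofold serial broth microdilution in Mueller-Hinton broth, 0.5% DMSO final, with a DMSO-only control. Overnight mid-log cultures were diluted 100-fold, grown 4 h, then diluted 10−6 and added to wells. Plates were incubated overnight and growth read visually. Inhibition was defined as growth ≤ half of control. Three replicates per strain.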

[4] = test system: Staphylococcus aureus; assay: Antimicrobial activity against Staphylococcus aureus 305 by CLSI method; type: functional
How it was run: (§3)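 MIC by CLSI broth microdilution in cation-adjusted Mueller-Hinton broth at 5 × 10^5 CFU ml−1 final (5 × 10^4 CFU/well).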

[5] = test system: Staphylococcus epidermidis; assay: Antimicrobial activity against Staphylococcus epidermidis C960 by broth microdilution method; type: functional; how it was run: as §1
[6] = test system: Staphylococcus aureus; assay: Antimicrobial activity against Staphylococcus aureus ATCC 55804 by broth microdilution method
[7] = test system: Bacillus subtilis; assay: Antimicrobial activity against Bacillus subtilis C971 by broth microdilution method; type: functional; how it was run: as §1
[8] = test system: Staphylococcus aureus; assay: Antimicrobial activity against methicillin-resistant Staphylococcus aureus C623 by broth microdilution method; type: functional; how it was run: as §2
[9] = test system: Staphylococcus epidermidis; assay: Antimicrobial activity against Staphylococcus epidermidis isolate C621 by broth microdilution method; type: functional; how it was run: as §1
[10] = test system: Staphylococcus aureus; assay: Antimicrobial activity against methicillin-resistant Staphylococcus aureus C623 by CLSI method; type: functional; how it was run: as §3
[11] = test system: Pseudomonas aeruginosa; assay: Antimicrobial activity against Pseudomonas aeruginosa H188 by broth microdilution method; type: functional; how it was run: as §1
[12] = test system: Staphylococcus aureus; assay: Antimicrobial activity against Staphylococcus aureus 305 by broth microdilution method; type: functional; how it was run: as §2
[13] = test system: Staphylococcus epidermidis; assay: Antimicrobial activity against Staphylococcus epidermidis C960 by CLSI method; type: functional
[14] = test system: Staphylococcus aureus; assay: Antimicrobial activity against Staphylococcus aureus C622 by broth microdilution method; type: functional; how it was run: as §2

SMILES	MIC [1] [µg/mL]	MIC [2] [µg/mL]	MIC [3] [µg/mL]	MIC [4] [µg/mL]	MIC [5] [µg/mL]	MIC [6] [µg/mL]	MIC [7] [µg/mL]	MIC [8] [µg/mL]	MIC [9] [µg/mL]	MIC [10] [µg/mL]	MIC [11] [µg/mL]	MIC [12] [µg/mL]	MIC [13] [µg/mL]	MIC [14] [µg/mL]
Cc1cc(O)c2c(c1)[C@@H]1OC(=O)[C@@H]([C@H](C)O)N1C1=C2C(=O)c2cccc(O[C@H]3C[C@@H](O)[C@@H](O)[C@H](C)O3)c2C1=O [JADOMYCIN DT]	> 128	> 128	32 (≈ 59.5 µM)	32 (≈ 59.5 µM)	2 (≈ 3.72 µM)	64 (≈ 119 µM)	64 (≈ 119 µM)	16 (≈ 29.8 µM)	8 (≈ 14.9 µM)	32 (≈ 59.5 µM)	> 128	32 (≈ 59.5 µM)	4 (≈ 7.44 µM)	16 (≈ 29.8 µM)
Cc1cc(O)c2c(c1)[C@@H]1OC(=O)[C@H](CC(C)C)N1C1=C2C(=O)c2cccc(O[C@H]3C[C@@H](O)[C@@H](O)[C@H](C)O3)c2C1=O [JADOMYCIN L]	> 128	> 128	8 (≈ 14.6 µM)	8 (≈ 14.6 µM)	< 1	16 (≈ 29.1 µM)	16 (≈ 29.1 µM)	< 1	4 (≈ 7.28 µM)	8 (≈ 14.6 µM)	> 128	8 (≈ 14.6 µM)	0.5 (≈ 0.91 µM)	< 1
Cc1cc(O)c2c(c1)[C@@H]1OC(=O)[C@H](Cc3ccc(O)cc3)N1C1=C2C(=O)c2cccc(O[C@H]3C[C@@H](O)[C@@H](O)[C@H](C)O3)c2C1=O [JADOMYCIN Y]	> 128	> 128	4 (≈ 6.67 µM)		< 1	16 (≈ 26.7 µM)	8 (≈ 13.3 µM)	8 (≈ 13.3 µM)	2 (≈ 3.34 µM)		> 128	4 (≈ 6.67 µM)		8 (≈ 13.3 µM)
CC[C@H]1OC(=O)[C@H](C)[C@@H](O[C@H]2C[C@@](C)(OC)[C@@H](O)[C@H](C)O2)[C@H](C)[C@@H](O[C@@H]2O[C@H](C)C[C@H](N(C)C)[C@H]2O)[C@](C)(O)C[C@@H](C)C(=O)[C@H](C)[C@@H](O)[C@]1(C)O [ERYTHROMYCIN]	1 (≈ 1.36 µM)	> 2	< 0.25		< 0.125	< 0.25	< 0.125	> 128	< 0.125		> 2	< 0.25		< 1
CSCC[C@@H]1C(=O)O[C@H]2c3cc(C)cc(O)c3C3=C(C(=O)c4c(O[C@H]5C[C@@H](O)[C@@H](O)[C@H](C)O5)cccc4C3=O)N12 [JADOMYCIN DM]	> 128	> 128	16 (≈ 28.2 µM)	32 (≈ 56.4 µM)	< 1	64 (≈ 113 µM)	16 (≈ 28.2 µM)	4 (≈ 7.05 µM)	2 (≈ 3.52 µM)	16 (≈ 28.2 µM)	> 128	32 (≈ 56.4 µM)	2 (≈ 3.52 µM)	2 (≈ 3.52 µM)
Cc1cc(O)c2c(c1)[C@@H]1OC(=O)[C@H]([C@H](C)O)N1C1=C2C(=O)c2cccc(O[C@H]3C[C@@H](O)[C@@H](O)[C@H](C)O3)c2C1=O [JADOMYCIN T]	> 128	> 128	4 (≈ 7.44 µM)	64 (≈ 119 µM)	< 1	16 (≈ 29.8 µM)	8 (≈ 14.9 µM)	8 (≈ 14.9 µM)	2 (≈ 3.72 µM)	32 (≈ 59.5 µM)	> 128	4 (≈ 7.44 µM)	1 (≈ 1.86 µM)	8 (≈ 14.9 µM)
Cc1cc(O)c2c(c1)[C@@H]1OC(=O)[C@H](CO)N1C1=C2C(=O)c2cccc(O[C@H]3C[C@@H](O)[C@@H](O)[C@H](C)O3)c2C1=O [JADOMYCIN S]	> 128	> 128	8 (≈ 15.3 µM)	32 (≈ 61.1 µM)	1 (≈ 1.91 µM)	32 (≈ 61.1 µM)	16 (≈ 30.6 µM)		4 (≈ 7.64 µM)	32 (≈ 61.1 µM)	> 128	8 (≈ 15.3 µM)	0.5 (≈ 0.955 µM)	
Cc1cc(O)c2c(c1)[C@@H]1NC(=O)C[C@@H](C(=O)O)N1C1=C2C(=O)c2cccc(O[C@H]3C[C@@H](O)[C@@H](O)[C@H](C)O3)c2C1=O [JADOMYCIN N]	> 128	> 128	16 (≈ 29.1 µM)	> 128	< 1	32 (≈ 58.1 µM)	32 (≈ 58.1 µM)	16 (≈ 29.1 µM)	8 (≈ 14.5 µM)	128 (≈ 233 µM)	> 128	8 (≈ 14.5 µM)	16 (≈ 29.1 µM)	32 (≈ 58.1 µM)
Cc1cc(O)c2c(c1)[C@@H]1OC(=O)[C@H](Cc3ccccc3)N1C1=C2C(=O)c2cccc(O[C@H]3C[C@@H](O)[C@@H](O)[C@H](C)O3)c2C1=O [JADOMYCIN F]	> 128	> 128	8 (≈ 13.7 µM)	4 (≈ 6.85 µM)	< 1	16 (≈ 27.4 µM)	16 (≈ 27.4 µM)	1 (≈ 1.71 µM)	2 (≈ 3.43 µM)	8 (≈ 13.7 µM)	> 128	4 (≈ 6.85 µM)	0.5 (≈ 0.857 µM)	1 (≈ 1.71 µM)
CC[C@H](C)[C@H]1C(=O)O[C@H]2c3cc(C)cc(O)c3C3=C(C(=O)c4c(O[C@H]5C[C@@H](O)[C@@H](O)[C@H](C)O5)cccc4C3=O)N12 [JADOMYCIN B]	32 (≈ 58.2 µM)	> 128	2 (≈ 3.64 µM)	4 (≈ 7.28 µM)	< 1	4 (≈ 7.28 µM)	4 (≈ 7.28 µM)	< 1	< 1	8 (≈ 14.6 µM)	> 128	< 1	0.5 (≈ 0.91 µM)	2 (≈ 3.64 µM)
Cc1cc(O)c2c(c1)[C@@H]1OC(=O)[C@@H](CO)N1C1=C2C(=O)c2cccc(O[C@H]3C[C@@H](O)[C@@H](O)[C@H](C)O3)c2C1=O [JADOMYCIN DS]	> 128	> 128	8 (≈ 15.3 µM)	32 (≈ 61.1 µM)	1 (≈ 1.91 µM)	16 (≈ 30.6 µM)	16 (≈ 30.6 µM)	8 (≈ 15.3 µM)	4 (≈ 7.64 µM)	16 (≈ 30.6 µM)	> 128	4 (≈ 7.64 µM)	2 (≈ 3.82 µM)	8 (≈ 15.3 µM)
Cc1cc(O)c2c(c1)[C@@H]1OC(=O)CN1C1=C2C(=O)c2cccc(O[C@H]3C[C@@H](O)[C@@H](O)[C@H](C)O3)c2C1=O [JADOMYCIN G]	> 128	> 128	32 (≈ 64.8 µM)	> 128	2 (≈ 4.05 µM)	64 (≈ 130 µM)	64 (≈ 130 µM)	32 (≈ 64.8 µM)	8 (≈ 16.2 µM)	> 128	> 128	64 (≈ 130 µM)	32 (≈ 64.8 µM)	64 (≈ 130 µM)
